Measurements as given in publication PMC7249612 (Biochemistry, 2016).

How the values were obtained:
LoxA [1] = assay: LoxA inhibition, manual cuvette assay; assay type: biochemical, Pseudomonas aeruginosa; details: for single-point screen inhibition percentage, LoxA: 25 μM inhibitor, 10 μM AA; for selectivity for LoxA versus human LOX isozymes: from single-point screens at 25 μM
15-LOX-1 = biological target: T1, 15-LOX-1 (Homo sapiens, UniProt P16050); assay: Human LOX isozyme specificity screen, 15-LOX-1; assay type: biochemical; details: 25 μM inhibitor, 10 μM AA
T1 sequence (P16050 1-662): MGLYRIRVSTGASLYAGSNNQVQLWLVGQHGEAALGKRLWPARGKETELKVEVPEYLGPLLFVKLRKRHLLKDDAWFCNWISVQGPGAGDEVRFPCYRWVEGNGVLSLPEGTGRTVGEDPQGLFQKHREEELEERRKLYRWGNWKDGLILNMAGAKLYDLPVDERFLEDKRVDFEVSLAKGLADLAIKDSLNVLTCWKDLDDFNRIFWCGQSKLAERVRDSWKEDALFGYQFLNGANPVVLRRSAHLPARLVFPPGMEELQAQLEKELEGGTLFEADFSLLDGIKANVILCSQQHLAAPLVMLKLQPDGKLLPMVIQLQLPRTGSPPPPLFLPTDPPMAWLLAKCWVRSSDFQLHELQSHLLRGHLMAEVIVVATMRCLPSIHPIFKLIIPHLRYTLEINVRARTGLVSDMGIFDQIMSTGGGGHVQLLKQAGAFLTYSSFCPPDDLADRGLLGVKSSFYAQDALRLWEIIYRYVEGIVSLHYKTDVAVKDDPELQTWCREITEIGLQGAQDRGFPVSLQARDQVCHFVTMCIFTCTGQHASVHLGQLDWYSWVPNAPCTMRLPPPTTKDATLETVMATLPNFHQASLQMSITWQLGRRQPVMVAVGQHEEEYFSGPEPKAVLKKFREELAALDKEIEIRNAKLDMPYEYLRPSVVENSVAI

12-LOX = biological target: T2, 12-LOX (Homo sapiens, UniProt P18054); assay: Human LOX isozyme specificity screen, 12-LOX; assay type: biochemical; details: 25 μM inhibitor, 10 μM AA
T2 sequence (P18054 1-663): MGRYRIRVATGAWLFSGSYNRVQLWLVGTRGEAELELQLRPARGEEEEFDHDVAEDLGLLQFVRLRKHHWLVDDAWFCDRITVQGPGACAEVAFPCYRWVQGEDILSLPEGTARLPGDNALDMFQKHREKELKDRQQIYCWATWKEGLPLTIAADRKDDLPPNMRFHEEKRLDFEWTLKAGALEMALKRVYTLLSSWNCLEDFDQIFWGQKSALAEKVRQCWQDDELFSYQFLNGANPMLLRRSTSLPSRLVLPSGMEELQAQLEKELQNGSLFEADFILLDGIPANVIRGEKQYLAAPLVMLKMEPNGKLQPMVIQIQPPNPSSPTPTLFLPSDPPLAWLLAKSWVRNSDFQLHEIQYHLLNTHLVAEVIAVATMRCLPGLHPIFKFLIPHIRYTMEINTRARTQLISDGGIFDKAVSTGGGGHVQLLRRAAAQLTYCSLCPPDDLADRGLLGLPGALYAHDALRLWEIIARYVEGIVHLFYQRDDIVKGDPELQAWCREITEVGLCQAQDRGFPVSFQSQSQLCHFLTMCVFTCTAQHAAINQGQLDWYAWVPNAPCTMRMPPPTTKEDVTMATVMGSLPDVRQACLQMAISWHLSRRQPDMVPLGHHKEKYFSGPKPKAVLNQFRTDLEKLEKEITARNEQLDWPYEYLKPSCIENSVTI

5-LOX = biological target: T3, 5-LOX (Homo sapiens, UniProt P09917); assay: Human LOX isozyme specificity screen, 5-LOX; assay type: biochemical; details: 25 μM inhibitor, 10 μM AA
T3 sequence (P09917 1-674): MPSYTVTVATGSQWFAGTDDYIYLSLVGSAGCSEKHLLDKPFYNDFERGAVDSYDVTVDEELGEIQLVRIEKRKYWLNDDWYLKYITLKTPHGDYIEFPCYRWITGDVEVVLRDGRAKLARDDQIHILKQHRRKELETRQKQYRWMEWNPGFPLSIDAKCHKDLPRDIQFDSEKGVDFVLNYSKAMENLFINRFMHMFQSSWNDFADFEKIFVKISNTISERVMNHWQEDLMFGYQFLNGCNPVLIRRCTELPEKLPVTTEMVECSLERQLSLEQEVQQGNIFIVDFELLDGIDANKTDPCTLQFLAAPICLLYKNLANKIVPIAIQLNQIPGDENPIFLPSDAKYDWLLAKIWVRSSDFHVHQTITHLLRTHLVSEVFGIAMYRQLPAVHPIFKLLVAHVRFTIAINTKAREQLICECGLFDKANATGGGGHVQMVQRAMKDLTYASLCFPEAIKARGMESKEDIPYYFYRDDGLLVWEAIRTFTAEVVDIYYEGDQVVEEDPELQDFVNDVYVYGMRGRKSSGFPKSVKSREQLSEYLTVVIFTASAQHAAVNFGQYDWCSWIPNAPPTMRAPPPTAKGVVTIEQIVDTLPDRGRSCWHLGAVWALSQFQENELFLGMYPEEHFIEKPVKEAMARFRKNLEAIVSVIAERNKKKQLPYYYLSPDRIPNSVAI

15-LOX-2 = biological target: T4, 15-LOX-2 (Homo sapiens, UniProt O15296); assay: Human LOX isozyme specificity screen, 15-LOX-2; assay type: biochemical; details: 25 μM inhibitor, 10 μM AA
T4 sequence (O15296 1-676): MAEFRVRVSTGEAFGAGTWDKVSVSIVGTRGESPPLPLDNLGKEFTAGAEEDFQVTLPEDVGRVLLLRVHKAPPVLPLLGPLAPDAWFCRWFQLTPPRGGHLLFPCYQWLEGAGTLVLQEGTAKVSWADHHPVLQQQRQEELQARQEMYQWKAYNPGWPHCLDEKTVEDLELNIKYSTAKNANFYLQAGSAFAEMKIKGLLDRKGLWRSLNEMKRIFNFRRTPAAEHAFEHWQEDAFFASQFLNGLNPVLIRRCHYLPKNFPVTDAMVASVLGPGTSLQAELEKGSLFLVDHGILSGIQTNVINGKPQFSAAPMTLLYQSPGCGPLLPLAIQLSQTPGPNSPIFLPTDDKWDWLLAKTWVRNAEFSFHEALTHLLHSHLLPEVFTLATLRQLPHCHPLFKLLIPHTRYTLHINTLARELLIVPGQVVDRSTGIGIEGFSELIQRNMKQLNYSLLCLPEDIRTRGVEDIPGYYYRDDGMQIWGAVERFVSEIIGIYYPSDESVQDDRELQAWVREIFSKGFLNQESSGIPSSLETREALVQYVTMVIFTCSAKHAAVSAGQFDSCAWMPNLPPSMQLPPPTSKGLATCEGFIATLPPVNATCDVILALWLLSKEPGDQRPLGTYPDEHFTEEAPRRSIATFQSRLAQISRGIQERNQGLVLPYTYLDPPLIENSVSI

LoxA [2] = assay: LoxA secondary product profile; assay type: biochemical, Pseudomonas aeruginosa; details: 10 μM substrate, pH 7.0
LoxA [3] = assay: LoxA substrate preference; assay type: biochemical, Pseudomonas aeruginosa; details: initial rate at 10 μM substrate, pH 7.0, relative to AA
Procedure, shortened: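 His6-tagged LoxA was expressed in E. coli BL21(DE3), purified on Ni-NTA, and dosed by iron content. About 7 nM enzyme started each reaction. Each fatty acid substrate was C18 HPLC-purified and used at 10 μM in 25 mM HEPES pH 7.0 without Triton X-100. Initial rate of conjugated diene formation was followed at 234 nm (ε 25000 M−1cm−1) and expressed relative to the AA rate.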

LoxA [4] = assay type: biochemical, Pseudomonas aeruginosa; details: for Kcat / Km: substrate of LoxA, 25 mM HEPES pH 7.0

## Nc1ncnc2c1c(-c1ccc(Oc3ccccc3)cc1)cn2C1CCCC1 [NCGC00015280]
LoxA [1]
  single-point screen inhibition percentage, LoxA: 86%
15-LOX-1
  single-point screen inhibition percentage, 15-LOX-l: 51%
12-LOX
  single-point screen inhibition percentage, 12-LOX: 38%
5-LOX
  single-point screen inhibition percentage, 5-LOX: 42%
15-LOX-2
  single-point screen inhibition percentage, 15-LOX-2: 0%

## CCCCC/C=C\C/C=C\C/C=C\C=C\[C@@H](O)CCCC(=O)O [5-HETE]
LoxA [2]
  times slower relative to the Kcat with AA: 100,000 times

## O=C1NCN(c2ccccc2)C12CCN(CCCC(c1ccc(F)cc1)c1ccc(F)cc1)CC2 [NCGC00015424]
LoxA [1]
  single-point screen inhibition percentage, LoxA: 87%
  selectivity for LoxA versus human LOX isozymes: selectivity towards LoxA over 12-LOX and 15-LOX-2 and not the other human isozymes
15-LOX-1
  single-point screen inhibition percentage, 15-LOX-l: 76%
12-LOX
  single-point screen inhibition percentage, 12-LOX: 63%
5-LOX
  single-point screen inhibition percentage, 5-LOX: 74%
15-LOX-2
  single-point screen inhibition percentage, 15-LOX-2: 21%

## CCCCC/C=C\C/C=C\CCCCCCCCCC(=O)O [EDA]
LoxA [3]
  % AA Rate (10 μM): 33(10) %

## CC(Cc1ccc(O)c(O)c1)C(C)Cc1ccc(O)c(O)c1 (stereo not drawn) [NDGA, nordihydroguaiaretic acid, reference compound]
LoxA [1]; compared with the human enzymes
  IC50 value against LoxA: comparable to the values obtained against the human enzymes

## CCCCC/C=C\C/C=C\CCCCCCCC(=O)O [d31-LA]
LoxA [4]
  Kcat: 0.9 (0.1) s^−1
  Km: 100 µM

## CC/C=C\C/C=C\C/C=C\C/C=C\C/C=C\C/C=C\CCC(=O)O [DHA]
LoxA [3]
  % AA Rate (10 μM): 72(10) %

## CN[C@H]1CC[C@@H](c2ccc(Cl)c(Cl)c2)c2ccccc21.Cl [NCGC00092386]
LoxA [1]
  single-point screen inhibition percentage, LoxA: 76%
15-LOX-1
  single-point screen inhibition percentage, 15-LOX-l: 51%
12-LOX
  single-point screen inhibition percentage, 12-LOX: 26%
5-LOX
  single-point screen inhibition percentage, 5-LOX: 83%
15-LOX-2
  single-point screen inhibition percentage, 15-LOX-2: 5%

## Fc1ccc(C(c2ccc(F)cc2)N2CCN(C/C=C\c3ccccc3)CC2)cc1 [NCGC00018102]
LoxA [1]
  single-point screen inhibition percentage, LoxA: 86%
  selectivity for LoxA versus human LOX isozymes: selectivity towards LoxA over 12-LOX, 15-LOX-1, and 15-LOX-2
LoxA [1]; read-out: LoxA IC50, manual cuvette assay, pH 7.0, 10 μM AA
  IC50: 4.5 ± 0.4 µM
15-LOX-1
  single-point screen inhibition percentage, 15-LOX-l: 65%
12-LOX
  single-point screen inhibition percentage, 12-LOX: 25%
5-LOX
  single-point screen inhibition percentage, 5-LOX: 96%
15-LOX-2
  single-point screen inhibition percentage, 15-LOX-2: 0%

## Fc1ccc(C(OCCN2CCN(CCCc3ccccc3)CC2)c2ccc(F)cc2)cc1 [NCGC00015300]
LoxA [1]
  single-point screen inhibition percentage, LoxA: 83%
15-LOX-1
  single-point screen inhibition percentage, 15-LOX-l: 65%
12-LOX
  single-point screen inhibition percentage, 12-LOX: 48%
5-LOX
  single-point screen inhibition percentage, 5-LOX: 41%
15-LOX-2
  single-point screen inhibition percentage, 15-LOX-2: 13%

## CCCCC/C=C\C/C=C\CCCCCCCC(=O)O [LA, linoleic acid]
LoxA [3]
  % AA Rate (10 μM): 72(10) %
LoxA [4]; noncompetitive, LA versus perdeuterated LA
  KIE for Kcat: 32 +/− 6
LoxA [4]
  Kcat: 28 (2) s^−1
  Km: 7 µM

## O=c1[nH]c2ccccc2n1C1CCN(CCCC(c2ccc(F)cc2)c2ccc(F)cc2)CC1 [NCGC00015802]
LoxA [1]
  single-point screen inhibition percentage, LoxA: 90%
  selectivity for LoxA versus human LOX isozymes: selectivity towards LoxA over 12-LOX, 15-LOX-1, and 15-LOX-2
15-LOX-1
  single-point screen inhibition percentage, 15-LOX-l: 69%
12-LOX
  single-point screen inhibition percentage, 12-LOX: 50%
5-LOX
  single-point screen inhibition percentage, 5-LOX: 80%
15-LOX-2
  single-point screen inhibition percentage, 15-LOX-2: 16%

## CCCCCC=CCC=CCC=CC=CC(CCCC(=O)O)OO (stereo not drawn) [5-HpETE, 5-hydroperoxyeicosatetraenoic acid]
LoxA [2]
  times slower relative to the Kcat with AA: 100,000 times

## COC(=O)[C@H]1[C@H]2C[C@@H]3c4[nH]c5cc(OC)ccc5c4CCN3C[C@H]2C[C@@H](OC(=O)c2cc(OC)c(OC)c(OC)c2)[C@@H]1OC [NCGC00091250]
LoxA [1]
  single-point screen inhibition percentage, LoxA: 69%
15-LOX-1
  single-point screen inhibition percentage, 15-LOX-l: 57%
12-LOX
  single-point screen inhibition percentage, 12-LOX: 23%
5-LOX
  single-point screen inhibition percentage, 5-LOX: 37%
15-LOX-2
  single-point screen inhibition percentage, 15-LOX-2: 5%

## O=C(CCCCCN1CCN(c2ccccc2-c2ccccc2)CC1)NC1CCCc2ccccc21 (stereo not drawn) [NCGC00186032]
LoxA [1]
  single-point screen inhibition percentage, LoxA: 87%
15-LOX-1
  single-point screen inhibition percentage, 15-LOX-l: 57%
12-LOX
  single-point screen inhibition percentage, 12-LOX: 36%
5-LOX
  single-point screen inhibition percentage, 5-LOX: 78%
15-LOX-2
  single-point screen inhibition percentage, 15-LOX-2: 5%

## CC/C=C\C/C=C\C/C=C\C/C=C\C/C=C\CCCC(=O)O [EPA]
LoxA [3]
  % AA Rate (10 μM): 61(10) %

## CCCCC/C=C\C/C=C\C/C=C\CCCCCCC(=O)O [DGLA, Dihomo-gamma-linolenic acid]
LoxA [3]
  % AA Rate (10 μM): 44(10) %

## CC/C=C\C/C=C\C/C=C\CCCCCCCC(=O)O [ALA]
LoxA [3]
  % AA Rate (10 μM): 78(10) %

## CCCCC/C=C\C/C=C\C/C=C\CCCCC(=O)O [GLA]
LoxA [3]
  % AA Rate (10 μM): 44(10) %

## CC(C)(C)c1ccc(C(=O)CCCN2CCC(OC(c3ccccc3)c3ccccc3)CC2)cc1 [NCGC00164603]
LoxA [1]
  single-point screen inhibition percentage, LoxA: 95%
15-LOX-1
  single-point screen inhibition percentage, 15-LOX-l: 76%
12-LOX
  single-point screen inhibition percentage, 12-LOX: 33%
5-LOX
  single-point screen inhibition percentage, 5-LOX: 23%
15-LOX-2
  single-point screen inhibition percentage, 15-LOX-2: 0%

## CC/C(=C(\c1ccccc1)c1ccc(OCCN(C)C)cc1)c1ccccc1 [NCGC00024928]
LoxA [1]
  single-point screen inhibition percentage, LoxA: 82%
15-LOX-1
  single-point screen inhibition percentage, 15-LOX-l: 73%
12-LOX
  single-point screen inhibition percentage, 12-LOX: 39%
5-LOX
  single-point screen inhibition percentage, 5-LOX: 79%
15-LOX-2
  single-point screen inhibition percentage, 15-LOX-2: 8%
